Shown are actives, neighbours in structure and some others; about 1.8% of the full set was active somewhere.
HKDC1 inh: HKDC1 hexokinase inhibitors, primary screen, biochemical, fluorescence, uHTS | Q2TB90 | recombinant HKDC1, G6PDH/diaphorase resazurin coupled fluorescence | inhibition, % at 20 µM | 0.16% of 340,000 active;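 active = inhibition above about 35% when tested at 20 µM, limit read from the data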;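 also: plate controls were DMSO wells with enzyme for no effect and DMSO wells lacking enzyme for full effect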
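Test system: recombinant HKDC1 (HK5) hexokinase enzyme, produced in-house; Amount: enzyme 5 µg/mL final; Buffer or medium: Tris pH 8.0 buffer with MgCl2, Tween-20, BSA, BME; Reagent: glucose and ATP substrates; Doses: 20 µM test compound, 1% DMSO; Incubation: 90 min reaction incubation at room temperature, dark; Detection: resorufin fluorescence at 613 nm.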
HDAC3 inh: HDAC3 deacetylase inhibitors, primary screen, biochemical, fluorescence, cell-free homogeneous; recombinant HDAC3, fluorogenic peptide/trypsin coupled; AID 2718, 2010; Histone deacetylase 3 (Homo sapiens), O15379; 0.15% of 320,000 active; inhibition, % at 8.3 µM; in the data active = inhibition above about 26%, passing the limit was not always enough; inconclusive = no clear call, values can overlap the other calls
LANA-H2A inh: blockers of LANA interaction with H2A/H2B – biochemical, FP readout, HTS, primary screen; Protein LANA1 (Human herpesvirus 8 type P (isolate GK18)), Q9QR71; cell-free LANA-H2A/H2B peptide, fluorescence polarization; inhibition, % (no concentration beside the values); 0.6% of 320,000 active; AID 2629, 2010; in the data active = inhibition mostly above about 10%, no sharp cut-off; inactive = mostly below about 6.7%
AI-2 QS mod: Vibrio harveyi AI-2 quorum sensing modulators, primary screen, JMH597 strain, luminescence/OD600 ratio; Vibrio harveyi JMH597 AI-2 luminescence/OD600 ratio, 9 h; stronger effect = lower value; strain lacks LuxN and CqsS sensors; 0 = neutral-control median; activity change, % at 7.5 µM; 0.4% of 300,000 active; AID 2094, 2009; in the data active = activity change below about -75%, passing the limit was not always enough; inconclusive = no clear call, values can overlap the other calls;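 also: luminescence divided by OD600 gain over 9 h not by final OD600 alone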
Bfl-1 A1 inh: caspase 3/7 activation in MEF A1-2A-BIM cells, primary screen, A1 inhibitor project, cell-based, luminescence, HTS | Caspase-Glo 3/7 luminescence, 3 h; percent of clofoctol response, vehicle zero | caspase activation, % (concentration not given with the values) | 0.066% of 330,000 active;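 active = over half of replicate activation scores above 10%, or exactly half above 10 with the replicate mean above 10; inconclusive = replicate mean below 10 yet half the replicates above 10; inactive = over half of replicates below 10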
ATG4B inh: ATG4B protease inhibitors, primary screen, biochemical, fluorescence, uHTS; Cysteine protease ATG4B (Homo sapiens), Q9Y4P1; ATG4B cleavage of LC3-PLA2, NBD-HPC fluorescence, 1 h; inhibition, % at 8.33 µM; 0.51% of 340,000 active; AID 504462, 2011; in the data active = inhibition above about 40%
Target sequence (Q9Y4P1 whole entry, looked up): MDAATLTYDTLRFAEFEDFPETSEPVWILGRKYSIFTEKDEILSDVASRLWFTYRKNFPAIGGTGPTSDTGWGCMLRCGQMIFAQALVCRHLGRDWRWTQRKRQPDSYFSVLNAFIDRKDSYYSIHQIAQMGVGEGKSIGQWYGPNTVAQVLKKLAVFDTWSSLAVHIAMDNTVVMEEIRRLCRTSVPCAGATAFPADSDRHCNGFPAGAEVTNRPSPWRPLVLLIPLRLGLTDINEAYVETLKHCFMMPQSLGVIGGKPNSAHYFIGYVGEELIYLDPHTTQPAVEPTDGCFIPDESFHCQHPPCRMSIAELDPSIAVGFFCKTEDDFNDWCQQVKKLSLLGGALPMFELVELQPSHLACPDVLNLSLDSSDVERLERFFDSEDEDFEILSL
HKDC1 act conf: HKDC1 hexokinase activators, confirmation, biochemical, single concentration | shares compounds with HKDC1 inh | recombinant HKDC1, G6PDH/diaphorase resazurin fluorescence; stronger effect = lower value | inhibition, % at 20 µM | 14% of 740 active;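 active = inhibition at or below a set negative limit, negative inhibition meaning the enzyme was activated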
ATG4B conf: ATG4B protease inhibitors, retest, confirmation, biochemical, fluorescence, single concentration | shares compounds with ATG4B inh | inhibition, % at 8.33 µM | 92% of 320 active | ATG4B protease fluorescent substrate cleavage assay; in the data active = inhibition above about 39%
PLA2 ctr: PLA2 enzyme inhibition, counter-screen for ATG4B inhibitor project, biochemical, single concentration, uHTS hits | shares compounds with ATG4B inh | purified PLA2, NBD-C6-HPC fluorescence, 45 min | inhibition, % at 8.33 µM | 66% of 1,600 active; in the data active = inhibition above about 50%
An asterisk follows results filed as active; ? = inconclusive; · = no result given.

SMILES | HKDC1 inh | HDAC3 inh | LANA-H2A inh | AI-2 QS mod | Bfl-1 A1 inh | ATG4B inh | PLA2 ctr | others
O=C1C=C(N2CCOCC2)c2ccccc2C1=O | 77* | 0 | -1 | 35 | 1 | 64* | -19 | HKDC1 act conf=79;ATG4B conf=53*
Cc1cc(S(=O)(=O)N2CCC3(CC2)OCCO3)c(C)cc1Cl | -5 | 1 | -3 | 12 | 1 | 10 | ·
Cc1noc(C)c1COc1ccc(C(=O)OCC(=O)NCc2ccccc2Cl)cc1 | -10 | 2 | 1 | 7 | 0 | 45* | 46 | ATG4B conf=64*
CCOC(=O)C1CCN(C(=O)Nc2ccc3nc(-c4ccco4)c(-c4ccco4)nc3c2)CC1 | 43* | 8 | 11 | 37 | 0 | 3 | · | HKDC1 act conf=0
Cc1cc(OCC(=O)OCC(=O)c2c(N)n(C)c(=O)n(C)c2=O)ccc1Cl | -3 | -5 | 1 | · | 0 | -15 | ·
O=C1C(Nc2ccccc2)=C/C(=N/S(=O)(=O)c2cccs2)c2ccccc21 | 68* | 4 | · | 36 | -2 | 72* | 78* | HKDC1 act conf=65
CCCC1(CCC)NC(=O)N(CC(=O)Nc2ccc(Cl)c(S(=O)(=O)N3CCOCC3)c2)C1=O | -1 | -4 | -3 | · | 0 | -9 | ·
COC1=C(Br)C(=O)c2ncccc2C1=O | 56* | · | · | · | · | 69* | -13 | HKDC1 act conf=65;ATG4B conf=32
CN1CCN(C2=C(Cl)C(=O)c3ccccc3C2=O)CC1 | 44* | · | · | · | · | 73* | -16 | HKDC1 act conf=33;ATG4B conf=30
CC(=O)NC1C(=O)N(CCN2CCOCC2)c2ccc(Br)cc21 (stereo not given) | 81* | -5 | -2 | 17 | 0 | 12 | · | HKDC1 act conf=61
Cc1noc(C)c1C(=O)Nc1ccc(-c2nnc3n2CCCCC3)cc1 | 2 | 0 | -7 | · | 0 | -4 | ·
Oc1ccc(Br)cc1CNc1cccc2cccnc12 | 40* | -5 | -2 | 2 | 1 | 9 | · | HKDC1 act conf=6
Cc1ccc(C(=O)NNC2CC(=O)N(c3ccc4c(c3)OCCO4)C2=O)cc1 (stereo not given) | 2 | 3 | 7 | 2 | 0 | 5 | ·
CCOc1nc(NC2CCCC2)nc(N2CCC(C)CC2)n1 | -3 | -1 | -1 | -4 | 3 | -3 | ·
O=C(O)c1cc(N2N=C(C(F)(F)F)/C(=C/C=C/c3ccco3)C2=O)ccc1Cl | 46* | · | · | · | · | 96* | 78* | HKDC1 act conf=57
CCCCCC/C(C)=C1/SC(=S)NC1=O | 5 | 7 | -2 | 32 | 0 | 14 | ·
Cc1cc(C)n(Cc2ccc(C(=O)N/N=C/c3ccc(-c4ccc([N+](=O)[O-])cc4)o3)o2)n1 | 66* | -2 | -1 | 18 | 1 | -3 | · | HKDC1 act conf=31
O=C(O)c1cc(O)c2c(c1)[C@H]([C@H]1c3cc(C(=O)O)cc(O)c3C(=O)c3c(O[C@@H]4O[C@H](CO)[C@@H](O)[C@H](O)[C@H]4O)cccc31)c1cccc(OC3O[C@H](CO)[C@@H](O)[C@H](O)[C@H]3O)c1C2=O (stereo not given in full) | 87* | 5 | 8 | 19 | 0 | 95* | -12 | HKDC1 act conf=52
O=C1/C(=C/Nc2cccc([N+](=O)[O-])c2)CCc2ccccc21 | 41* | 5 | -2 | 14 | 0 | 33 | · | HKDC1 act conf=5
C/C(=N\NC(=O)c1cc(C2CC2)nc2ccccc12)c1ccc(O)cc1O | -44 | 12 | -1 | 41 | ? | 1 | · | HKDC1 act conf=-6

Source: PubChem BioAssay
